Measured values published in ChEMBL document CHEMBL3779892, “Increasing the binding affinity of VEGFR-2 inhibitors by extending their hydrophobic interaction with the active site: Design, synthesis and biological evaluation of 1-substituted-4-(4-methoxybenzyl)phthalazine derivatives” (Eur J Med Chem, 2016).

Tests used:
[1] = system: MCF7; test: Growth inhibition of human MCF7 cells at 10 uM after 48 hrs by sulforhodamine B assay; assay type: functional; settings: MCF7, 48 h, read-out: GI
Outline: (§1)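 Run at NCI on the 60-line panel. Cells grown in RPMI 1640 with 5% FBS and 2 mM L-glutamine, plated at 5000–40,000 cells/well by doubling time, and held 24 h at 37 °C before dosing. Drug (DMSO stock) given at a single final 10 µM in triplicate wells for 48 h. Adherent cells fixed with cold TCA (10% final), suspension cells with 16% TCA. SRB stain read at 515 nm. Percent growth from Tz, C and Ti.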

[2] = Growth inhibition of human MOLT4 cells at 10 uM after 48 hrs by sulforhodamine B assay; assay type: functional; settings: MOLT-4, 48 h, read-out: GI; outline: as §1
[3] = Growth inhibition of human RPMI8226 cells at 10 uM after 48 hrs by sulforhodamine B assay; assay type: functional; settings: RPMI-8226, 48 h, read-out: GI; outline: as §1
[4] = system: KM12; test: Growth inhibition of human KM12 cells at 10 uM after 48 hrs by sulforhodamine B assay; assay type: functional; settings: KM12, 48 h, read-out: GI; outline: as §1
[5] = Growth inhibition of human SF539 cells at 10 uM after 48 hrs by sulforhodamine B assay; assay type: functional; settings: SF-539, 48 h, read-out: GI; outline: as §1
[6] = Growth inhibition of human SF295 cells at 10 uM after 48 hrs by sulforhodamine B assay; assay type: functional; settings: SF-295, 48 h, read-out: GI; outline: as §1
[7] = Growth inhibition of human IGROV1 cells at 10 uM after 48 hrs by sulforhodamine B assay; assay type: functional; settings: IGROV-1, 48 h, read-out: GI; outline: as §1
[8] = Growth inhibition of human NCI-ADR-RES cells at 10 uM after 48 hrs by sulforhodamine B assay; assay type: functional; settings: read-out: GI; outline: as §1
[9] = system: 786-0; test: Growth inhibition of human 786-0 cells at 10 uM after 48 hrs by sulforhodamine B assay; assay type: functional; settings: 786-0, 48 h, read-out: GI; outline: as §1
[10] = molecular target: serum albumin (Bos taurus, UniProt P02769); test: Binding affinity to bovine serum albumin at pH 7.4 at 25 degC by equilibrium dialysis method; assay type: ADME; settings: cattle, read-out: PB (converted)
[11] = Growth inhibition of human TK10 cells at 10 uM after 48 hrs by sulforhodamine B assay; assay type: functional; settings: TK-10, 48 h, read-out: GI
Outline: (§2)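 NCI-60 panel, adherent cells grown in RPMI 1640 with 5% FBS and 2 mM L-glutamine, plated at 5000–40,000 cells/well and preincubated 24 h at 37 °C, 5% CO2. 10 µM final compound from DMSO stock, triplicate wells, 48 h. Fixed with cold TCA (10% final, 60 min, 4 °C) and stained with 0.4% SRB. Absorbance read at 515 nm; growth calculated against time-zero and control wells.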

[12] = Growth inhibition of human UACC62 cells at 10 uM after 48 hrs by sulforhodamine B assay; assay type: functional; settings: UACC-62, 48 h, read-out: GI; outline: as §2
[13] = system: SK-MEL-28; test: Growth inhibition of human SK-MEL-28 cells at 10 uM after 48 hrs by sulforhodamine B assay; assay type: functional; settings: SK-MEL-28, 48 h, read-out: GI; outline: as §1
[14] = system: K562; test: Growth inhibition of human K562 cells at 10 uM after 48 hrs by sulforhodamine B assay; assay type: functional; settings: K562, 48 h, read-out: GI; outline: as §1
[15] = Growth inhibition of human SNB75 cells at 10 uM after 48 hrs by sulforhodamine B assay; assay type: functional; settings: SNB-75, 48 h, read-out: GI; outline: as §1
[16] = Growth inhibition of human DU145 cells at 10 uM after 48 hrs by sulforhodamine B assay; assay type: functional; settings: DU-145, 48 h, read-out: GI; outline: as §1
[17] = system: NCI-H322M; test: Growth inhibition of human NCI-H322M cells at 10 uM after 48 hrs by sulforhodamine B assay; assay type: functional; settings: read-out: GI; outline: as §1
[18] = Growth inhibition of human COLO205 cells at 10 uM after 48 hrs by sulforhodamine B assay; assay type: functional; settings: COLO 205, 48 h, read-out: GI; outline: as §1
[19] = Growth inhibition of human UACC257 cells at 10 uM after 48 hrs by sulforhodamine B assay; assay type: functional; settings: UACC-257, 48 h, read-out: GI; outline: as §2
[20] = Growth inhibition of human HOP62 cells at 10 uM after 48 hrs by sulforhodamine B assay; assay type: functional; settings: HOP-62, 48 h, read-out: GI; outline: as §1
[21] = Growth inhibition of human BT549 cells at 10 uM after 48 hrs by sulforhodamine B assay; assay type: functional; settings: BT-549, 48 h, read-out: GI; outline: as §1
[22] = Growth inhibition of human OVCAR4 cells at 10 uM after 48 hrs by sulforhodamine B assay; assay type: functional; settings: OVCAR-4, 48 h, read-out: GI; outline: as §1
[23] = system: T47D; test: Growth inhibition of human T47D cells at 10 uM after 48 hrs by sulforhodamine B assay; assay type: functional; settings: read-out: GI; outline: as §2
[24] = Growth inhibition of human HCC2998 cells at 10 uM after 48 hrs by sulforhodamine B assay; assay type: functional; settings: HCC 2998, 48 h, read-out: GI; outline: as §1

serum albumin, sequence (P02769 whole entry): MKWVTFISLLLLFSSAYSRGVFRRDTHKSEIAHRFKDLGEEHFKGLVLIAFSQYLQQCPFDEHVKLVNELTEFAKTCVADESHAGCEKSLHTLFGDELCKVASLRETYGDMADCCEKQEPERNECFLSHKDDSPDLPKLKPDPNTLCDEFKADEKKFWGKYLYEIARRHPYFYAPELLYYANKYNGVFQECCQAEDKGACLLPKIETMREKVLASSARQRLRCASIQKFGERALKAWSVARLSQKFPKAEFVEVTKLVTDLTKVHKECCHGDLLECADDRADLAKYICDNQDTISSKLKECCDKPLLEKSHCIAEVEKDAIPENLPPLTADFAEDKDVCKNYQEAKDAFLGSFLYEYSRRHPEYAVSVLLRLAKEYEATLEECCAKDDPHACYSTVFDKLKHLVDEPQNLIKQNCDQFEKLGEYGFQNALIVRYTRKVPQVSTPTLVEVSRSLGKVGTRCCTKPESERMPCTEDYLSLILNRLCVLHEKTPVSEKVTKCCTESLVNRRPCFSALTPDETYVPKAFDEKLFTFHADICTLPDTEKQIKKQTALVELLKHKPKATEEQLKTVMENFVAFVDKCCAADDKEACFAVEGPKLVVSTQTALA

fraction unbound [10]: 0.921
Structure (SMILES): COc1ccc(Cc2nnc(Nc3ccc(NC(=O)Nc4ccc(OC)cc4)cc3)c3ccccc23)cc1
inhibition of growth at 10 µM [1]: 30%
inhibition of growth at 10 µM [2]: 47%
inhibition of growth at 10 µM [3]: 91%
inhibition of growth at 10 µM [4]: 39%
inhibition of growth at 10 µM [5]: 49%
inhibition of growth at 10 µM [6]: 81%
inhibition of growth at 10 µM [7]: < 30%
inhibition of growth at 10 µM [8]: < 30%
inhibition of growth at 10 µM [9]: 63%
inhibition of growth at 10 µM [11]: < 30%
inhibition of growth at 10 µM [12]: < 30%
inhibition of growth at 10 µM [13]: < 30%
inhibition of growth at 10 µM [14]: < 30%
inhibition of growth at 10 µM [15]: 50%
inhibition of growth at 10 µM [16]: < 30%
inhibition of growth at 10 µM [17]: < 30%
inhibition of growth at 10 µM [18]: < 30%
inhibition of growth at 10 µM [19]: < 30%
inhibition of growth at 10 µM [20]: 33%
inhibition of growth at 10 µM [21]: 31%
inhibition of growth at 10 µM [22]: < 30%
inhibition of growth at 10 µM [23]: 42%
inhibition of growth at 10 µM [24]: < 30%
